Measurements of several laboratories.
Compare with care: the assays were run in different laboratories.
Sample: plasma

The Vd of `CCNCCCNC/C=C\CNCCCNCC` is reported as 1.17 L/kg (human; intravenous, 100 mg, patients, infusion).
For `C[C@@]1(c2cc(NC(=O)c3ccc(C#N)cn3)ccc2F)C=CSC(N)=N1`, the Vd/F was 240 L (human; oral, 90 mg, single dose).
`CC(C)(Sc1ccncc1-c1ccc(C#N)c2ccccc12)C(=O)O` has a Vd/F of 280 L (male human; oral, 40 mg, single dose, fasted, healthy volunteers).
`Cc1cc(Nc2cc(N3CCN(C)CC3)nc(/C=C/c3ccccc3)n2)n[nH]1` gave a Vd/F of 2440 L (human; oral, 120 mg/m², patients).
The Vd/F of `c1cnc2ccc(Nc3nc(NC4CC4)c4nc[nH]c4n3)cc2c1` is reported as 597 L (human; oral, 50 mg/m², patients).
`CO[C@H]1CC[C@H](N2C(=O)CNc3ncc(-c4ccc(C(C)(C)O)nc4)nc32)CC1` has a Vd/F of 235 L (human; oral, 7.5 mg, patients).
With `COc1ccc([C@@H]2CN(C(=O)[C@@H](O)CO)C[C@@]2(C)[C@@H](C)O)cc1OC1CN(c2ccc(C)cn2)C1` the Vd/F was 57.6 L (human; oral, 10 mg, single dose, healthy volunteers).
With `COc1cc(C(=O)NC2CCN(C)CC2)c(F)cc1Nc1ncc(C(F)(F)F)c(Oc2cccc3c2C(=O)N(C)C3)n1` the Vd/F was 776 L (human; oral, 10 mg, multiple doses, once daily, patients).
